SR-BI DiI inh – mouse SR-BI HDL lipid transfer inhibition; Q61009; ldlA[mSR-BI] CHO cells, DiI-HDL uptake fluorescence, 3 h; inhibition, % at 12.5 µM; 320,000 compounds, 0.96% hits; AID 488896;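 active means mean replicate inhibition of at least 70% and a set share of replicates each scoring 70 or more; inconclusive means meets just one of the two criteria; inactive means fails both criteria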;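 further: 0% = median of neutral control wells and 100% = median of positive control wells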
Target sequence (Q61009 whole entry, looked up): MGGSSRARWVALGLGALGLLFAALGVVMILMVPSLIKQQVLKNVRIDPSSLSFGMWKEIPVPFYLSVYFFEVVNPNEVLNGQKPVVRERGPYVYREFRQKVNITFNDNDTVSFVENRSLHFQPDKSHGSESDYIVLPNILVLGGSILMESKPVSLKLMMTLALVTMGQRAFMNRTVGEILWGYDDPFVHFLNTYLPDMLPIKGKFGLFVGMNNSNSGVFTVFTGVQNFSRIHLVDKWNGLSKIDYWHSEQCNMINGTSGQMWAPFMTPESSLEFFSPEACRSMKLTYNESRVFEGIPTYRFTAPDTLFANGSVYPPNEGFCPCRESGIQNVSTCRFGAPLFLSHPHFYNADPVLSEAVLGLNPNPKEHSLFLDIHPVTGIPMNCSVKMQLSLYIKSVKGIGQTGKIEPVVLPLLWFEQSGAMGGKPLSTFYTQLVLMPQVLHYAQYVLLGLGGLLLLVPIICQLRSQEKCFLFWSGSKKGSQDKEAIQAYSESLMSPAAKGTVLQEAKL
HSF-1 act – increases HSF-1 driven luciferase reporter signal; NIH3T3-HGL HSF-1 luciferase reporter, MG132, 8 h; 100% = twice DMSO control signal; activation, % at 9 µM; 300,000 compounds, 1.7% hits; AID 504408;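 active means mean replicate activation of at least 50% with a set share of replicates each reaching 50%; inconclusive means only one of those two conditions met; inactive means mean below 50% and too few replicates reaching it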;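 further: 0% = median of the neutral control wells and 100% = twice that signal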
Wnt bcat act – activates Wnt/beta-catenin signaling in a reporter cell assay; AID 743398; 300,000 compounds, 1.2% hits; activator, plate reader; activation, % at 9.35 µM; in the data active means activation above about 30%, passing the limit was not always enough; inconclusive means no clear call, values can overlap the other calls;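 further: 0% = neutral control wells and 100% = positive control wells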
SR-BI uptake up – SR-BI HDL lipid transfer activation; AID 504775; CHO ldlA[mSR-BI] cells, DiI-HDL uptake fluorescence, 3 h; 100 = double the neutral-control signal; 320,000 compounds, 0.096% hits; activation, % at 12.5 µM;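 active means mean replicate activation of at least 60% and every replicate at or above 60%; inconclusive means mean or all-replicate condition met, but not both; inactive means mean below 60% and not all replicates reaching 60%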;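 further: 0% = median plate neutral-control signal and 100% = twice that signal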
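material = CHO ldlA[mSR-BI] cells | medium = Ham's F12 with 0.5% BSA, HEPES 25 mM, pH 7.4 | reagent = fluorescent DiI-HDL, 10 µg/mL final | compound dosing = single-point compound dose | incubation = 3 h, 37 °C | measured by = bottom-read fluorescence, 550/595 nm | measure = HDL uptake via cellular fluorescence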
MITF TRPM1 HTS – MITF TRPM1 promoter activation in melanoma cells | SK-MEL-5 TRPM1-promoter luciferase, 24 h; % of positive control, neutral wells = 0 | activation, % at 12.5 µM | 300,000 compounds, 0.75% hits;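 active means mean activation of at least 80% with every replicate also reaching 80%; inconclusive means mean reaches 80% but some replicate falls short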;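 further: 0% = neutral control wells and 100% = parthenolide positive control wells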
Active calls of the source: *; ? = inconclusive; / = no result given. An excerpt weighted towards active compounds, which were near 3.6% of everything screened.

SMILES	SR-BI DiI inh	HSF-1 act	Wnt bcat act	SR-BI uptake up	MITF TRPM1 HTS
c1ccc(CCc2nc(-c3ccccn3)no2)cc1	-16	34	/	16	128*
COc1cc(OC)cc(C(=O)N(CCCN2C(=O)c3cccc4cccc(c34)C2=O)c2cccc(OC)c2)c1	-3	59*	1	3	-3
Cc1ccc2cc(CCNC(=O)CCCc3ccccc3)c(=O)[nH]c2c1	-3	-7	-3	3	-12
O=C(Cn1cnc2ccccc21)N/N=C/C(Br)=C/c1ccccc1	-7	29	37*	7	-5
O=[N+]([O-])c1ccc(C(O)CSC(=S)N2CCCCC2)cc1 (configuration not stated)	12	70*	19	-12	46
CSc1ccc(/C=C/C(=O)OCC(=O)c2ccc[nH]2)cc1	10	/	5	-10	29
Cc1cc(NC(=O)c2ccc(Cl)cc2)cc(C)c1OCC(=O)N1CCOCC1	57	54*	8	-57	36
O=C1c2ccccc2C(=O)N1N(c1ccccc1)c1ccccc1	-12	/	-3	12	-3
CSc1ncccc1C(=O)Nc1ccncc1	48	-5	-1	-48	13
CC(C)(C)c1ccc(C(=O)NCc2ccccc2)cc1	-2	30	7	2	88*
CC1(C(=O)NS(=O)(=O)Cc2cccc(Cl)c2)CCN1C(=O)C1CCCCC1 (configuration not stated)	/	/	-1	/	/
CCc1cc(CNC(=O)CCc2nnc(CCCc3ccccc3)o2)on1	/	42	43*	/	89*
CCn1c(CNC(C)=O)nnc1SCC(=O)c1ccc(Br)cc1	-14	82*	/	14	-9
O=C(COc1ccccc1)NCC(=O)N1CCCC(C(F)(F)F)C1 (configuration not stated)	-32	/	-4	32	4
Nc1ccc2nc(-c3ccc(Cl)cc3)[nH]c2c1	13	28	22	-13	62
O=C(Nc1ccccc1)OCC1COC(c2ccccc2)(c2ccccc2)O1 (configuration not stated)	0	/	49*	0	4
CCSc1nnc(Cc2cc(=O)[nH]c(=O)[nH]2)n1-c1cc(C)ccc1C	4	-11	-5	-4	/
CCN(C1CCCCC1)S(=O)(=O)CCNC(=O)c1ccc2c(c1)OCO2	-11	-3	-1	11	0
COc1ccc(NS(=O)(=O)c2ccc3ccccc3c2)c2ncccc12	-14	393*	-5	14	-28
CCCOc1ccc(C(F)(F)F)cc1NC(=O)c1cc(C)on1	72*	/	0	-72	-3
CC(=O)Nc1cnc(-c2cc(C)c(O)c(C)c2)cn1	/	/	0	/	/
COc1cc2c(cc1NC(=O)Nc1ccc(C)cc1)oc1ccccc12	56	-2	/	-56	19
COc1ccc(/C=N/NC(=O)c2cc3c(ccc4ccccc43)o2)c(OC)c1	82*	0	1	-82	-1
CCCN1CCCCC(NC(C)=O)C1=O (configuration not stated)	/	/	2	/	/
CN(C)CCCNc1nc2cc(-c3cnn(Cc4ccccc4)c3)sc2c(=O)n1C	/	/	0	/	/
SMILES	SR-BI DiI inh	HSF-1 act	Wnt bcat act	SR-BI uptake up	MITF TRPM1 HTS
N/C(=N\C(=S)Nc1ccccc1)c1ccccc1	30	43	42*	-30	?
O=[N+]([O-])c1ccccc1OCCCOc1cccc2cccnc12	13	55*	13	-13	/
COc1cc2c(cc1NC(=O)Nc1cccc(C)c1)oc1ccccc12	87*	-1	/	-87	/
Cc1ccc(C)c(NC(=O)Nc2ccc3c(c2)OCO3)c1	2	38	12	-2	45
O=C(c1ccc2c(=O)n(C3CCCC3)c(=S)[nH]c2c1)N1CCc2ccccc21	20	91*	/	-20	/
CC1(C(=O)N2CCC(CO)(Cc3cccc(C(F)(F)F)c3)CC2)CC1	85*	-5	0	-85	-7
COc1cc(OC)cc(C(=O)O/N=C(\N)c2cccc(C)c2)c1	63	24	5	-63	52
COCc1cccc(-c2csc(C(O)c3ccccc3)n2)c1 (configuration not stated)	/	/	8	/	/
Oc1ccccc1Nc1nc(-c2ccccc2O)nc2ccccc12	93*	11	-1	-93	-8
O=C(CSc1nccn(-c2ccc(F)c(F)c2)c1=O)NC1CCCC1	-5	62*	1	5	5
c1ccc2c(c1)oc1c(Nc3ccc4c(c3)OCO4)ncnc12	-10	49	33*	10	42
CC(=O)N/N=C\c1ccccc1OC/C=C/c1ccccc1	22	11	42*	-22	?
Cc1ccc(/C(=N/Nc2ncnc3ccccc23)C(=O)O)cc1	/	41	44*	/	-4
Cc1nc(-c2ccccn2)sc1C(=O)Nc1ccc(F)cc1F	17	70*	/	-17	/
COc1cccc(CNc2nc3ccccc3n2C(C)C)c1O	7	182*	0	-7	13
S=C(NCc1ccco1)N1CCN(C(c2ccccc2)c2ccccc2)CC1	20	58*	/	-20	-1
O=C(N/N=C/c1ccccc1)c1ccc2c(c1)OCO2	-1	26	13	1	42
Cc1nccn1C(c1ccccc1)c1ccccc1	-3	-1	35*	3	-4
Cc1cc(NC(=O)CCN2C(=O)/C(=C/c3ccccc3Cl)SC2=S)no1	15	54*	-2	-15	-10
CCN1CCN(C(=O)C2CCN(C(=O)Nc3ccccc3)CC2)CC1	-10	/	-2	10	4
O=C(Nc1cc2c3c(c1)C1CCCC1CN3CC1CCCC21)c1ccccc1 (configuration not stated)	80*	-2	/	-80	11
CN(C)CCNC(=O)c1cccc(-c2cnc3c(NC=O)cc(/C=C/c4ccccc4)cn23)c1	/	/	-2	/	/
COC(=O)c1c(-c2ccccc2)oc2c1C(OCCO)CCC2 (configuration not stated)	/	/	-1	/	/
COc1ccccc1CNC(=O)COc1cc2c(c3oc(=O)cc(C)c13)CCC(C)(C)O2	55	-10	-2	-55	/
C=C1C(=O)C2=CC1CCC(=O)C1(C)CCC(OC(C)=O)C(C)(C)C1CC2O (configuration not stated)	-20	89*	-25	20	-101
SMILES	SR-BI DiI inh	HSF-1 act	Wnt bcat act	SR-BI uptake up	MITF TRPM1 HTS
O=C(CCCn1c(=O)[nH]c2cc(Cl)ccc2c1=O)NCC1CCCO1 (configuration not stated)	-27	-31	/	27	-15
Oc1c(Cl)cc(Cl)cc1/C=C/c1ccc2cccc(O)c2n1	32	14	0	-32	-22
COc1cc(C)c(S(=O)(=O)N2CCN=C2c2ccccc2)cc1C	-8	56*	/	8	9
c1ccc2c(c1)oc1c(-c3cccc4nccn34)cccc12	/	/	-1	/	/
O=c1cc(COc2ccc(Cl)c(Cl)c2)nc2sccn12	/	57*	?	/	74
CCOC(=O)c1oc2nc3c(cc2c1N)COC(C)(C)C3	-6	-7	49*	6	59
COc1ccc(NC(=O)C2=Cc3ccccc3OC2)cc1	/	35	13	/	13
CCCN1CCCCC(NC(=O)c2ccc(F)c(F)c2)C1=O (configuration not stated)	/	/	-1	/	/

Bioassay records from PubChem BioAssay.
